Measurements: ChEMBL document CHEMBL3351736, “A promising camptothecin derivative: Semisynthesis, antitumor activity and intestinal permeability” (Eur J Med Chem, 2014)
pIC50: −log10 of the molar value. Activity calls are given as the source filed them. The calls are words filed in the database; no cut-off is given here.

How the values were obtained:
[1] = test system: Caco-2; assay: Induction of apoptosis in human Caco2 cells assessed as late apoptotic cells at 0.05 uM after 24 hrs by Annexin V/propidium iodide staining-based flow cytometric analysis (reference value: 2.20 +/- 0.77%); type: functional
[2] = test system: HeLa; assay: Induction of apoptosis in human HeLa cells assessed as p53 phosphorylation at Ser15 by Western blotting analysis; type: functional, cell-based
Summary of the method: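 Cells treated 24 h. About 10^6 cells lysed on ice 15 min in Hepes pH 7.4/Triton X-100 buffer with phosphatase and protease inhibitors, then spun 13,000 × g. 30 µg protein run on 12% SDS-PAGE and blotted to nitrocellulose. Primary anti-phospho-p53 (Ser15) and anti-p53 at 1:1000 for 2 h at room temperature, then HRP secondary and ECL densitometry. Results referred to untreated control.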

[3] = test system: A-375; assay: Induction of apoptosis in human A375 cells assessed as inhibition of DNA synthesis at 0.8 to 1.6 uM after 24 hrs by BrdU staining-based ELISA; type: functional, cell-based
Summary of the method: (§1)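 BrdU colorimetric cell proliferation ELISA. Cells seeded at 25,000 per well, compounds added 24 h after seeding and incubated 24 h. Cells fixed and the immunoassay run per kit. Absorbance read at 370-492 nm over 3 intervals of 5 min; absorbance difference proportional to BrdU incorporation. Mean of three separate experiments in triplicate, compared with untreated control.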

[4] = test system: MDA-MB-231; assay: Induction of apoptosis in human MDA-MB-231 cells assessed as inhibition of DNA synthesis at 0.8 to 1.6 uM after 24 hrs by BrdU staining-based ELISA; type: functional, cell-based; summary of the method: as §1
[5] = Permeability from basolateral to apical side in human Caco2 cells at 10 to 50 uM after 15 to 90 mins by HPLC analysis; type: ADME, cell-based; settings: caco-2, 50 µM
Summary of the method: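 Caco-2 cells seeded at 400,000 per polycarbonate transwell insert (0.4 μm pore) and grown in DMEM for 19-22 days to confluence at 37°C, 5% CO2. TEER checked before and after each run. Compound in donor chamber, buffer in receiver. Run at 37°C with 50 rpm orbital shaking. Receiver sampled at 15, 30, 60 and 90 min with buffer replacement; donor sampled at start and end. HPLC quantitation; three independent experiments.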

[6] = test system: MDA-MB-231; assay: Cytotoxicity against human MDA-MB-231 cells after 24 hrs by MTT assay; type: functional, cell-based; settings: MDA-MB-231, 24 h
Summary of the method: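 Cells seeded at 25000 per well and held 24 h at 37 °C in 5% CO2. Medium was then renewed and compounds added at increasing concentrations (DMSO 0.1%, or water for topotecan) for 24 h. MTT solution (5 mg/mL) was added for 3 h at 37 °C, then absorbance read at 570 nm, corrected at 630 nm. IC50 in µM.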

[7] = test system: Caco-2; assay: Induction of apoptosis in human Caco2 cells assessed as vital cells at 0.05 uM after 24 hrs by Annexin V/propidium iodide staining-based flow cytometric analysis (reference value: 96.67 +/- 1.02%); type: functional
[8] = test system: Caco-2; assay: Induction of apoptosis in human Caco2 cells assessed as necrotic cells at 0.5 uM after 48 hrs by Annexin V/propidium iodide staining-based flow cytometric analysis (reference value: 0.41 +/- 0.02%); type: functional
[9] = Effective permeability from apical to basolateral side in human Caco2 cells at 50 uM after 15 to 90 mins by HPLC analysis; type: ADME, cell-based; settings: Caco-2, read-out: Peff
Summary of the method: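 Caco-2 monolayers grown 19-22 days on polycarbonate transwell inserts (4.2 cm², 0.4 µm pore) at 37 °C, 5% CO2; TEER checked before and after each run. Compound added to donor side at 37 °C, 50 rpm. Receiver sampled at 15, 30, 60 and 90 min; donor sampled at start and end. HPLC analysis. Sodium azide, when used, placed on both sides. Three independent experiments.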

[10] = test system: A-375; assay: Induction of apoptosis in human A375 cells assessed as inhibition of DNA synthesis after 24 hrs by BrdU staining-based ELISA; type: functional, cell-based
Summary of the method: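 Cells seeded at 25,000/well; compounds added 24 h after seeding at a range of concentrations and incubated 24 h. Cells fixed, then colorimetric BrdU-incorporation ELISA. Absorbance read at 370-492 nm over 3 intervals of 5 min. Mean of three separate experiments with triplicate samples.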

[11] = test system: Caco-2; assay: Induction of apoptosis in human Caco2 cells assessed as necrotic cells at 0.5 uM after 24 hrs by Annexin V/propidium iodide staining-based flow cytometric analysis (reference value: 0.41 +/- 0.02%); type: functional
[12] = Effective permeability in Wistar rat small intestine at 50 uM measured after 5 mins in every 5 min interval up to 30 mins; type: ADME, tissue-based; settings: not told, read-out: Peff
Summary of the method: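 In situ intestinal perfusion in male Wistar rats fasted 2 h with water allowed. Anaesthesia with diazepam (1.67 mg/kg), ketamine (50 mg/kg) and atropine (1 mg/kg); animals kept at 37 °C. Perfusate sampled every 5 min from 5 to 30 min; absorption rate constant and Peff derived.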

SMILES: CC[C@@]1(O)C(=O)OCc2c1cc1n(c2=O)Cc2cc3c(CN(C)C)c(O)ccc3nc2-1.Cl [TOPOTECAN HYDROCHLORIDE]
- Activity [1]: 19.54%
- Activity [2]: inactive
- Activity [3]: Active
- Activity [4]: Active
- permeability [5]: permeable
- pIC50 [6]: 6.33
- Activity [7]: 71.4%
- Activity [8]: 2.88%
- Papp A→B at 50 µM [9]: 17.7 nm/s
- inhibition [10]: Dose-dependent effect
- Activity [11]: 8.54%
- Papp at 5 min, 50 µM [12]: 558 nm/s
